Rows were chosen to be rich in hits. Some 12% of all compounds tested hit in one or more screens of this group.
Dynein transport: dynein cargo transport inhibition. AID 1381. hit rate 0.47% among 220,000. 3617.4 mouse cells, GR-EGFP nuclear translocation imaging; test concentration mostly 20 µM; stimulated with dexamethasone, 1 µM; stronger effect = lower value. z-score, hits read low;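 active = plate z-score of nuclear minus cytoplasmic receptor signal below a set negative limit, without overly bright fluorescence or cell loss, cut at about -3.5 in these data, passing the limit was not always enough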;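 note: z-score of nuclear minus cytoplasmic ring GR-EGFP intensity difference per well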
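Schedule: 48 h induction, then 1 h compound, then 30 min agonist, 37 °C. Buffer or medium: tetracycline-free induction medium containing charcoal-stripped FBS. Reagent: 1.0 µM final dexamethasone stimulus. Evaluation: nuclear versus cytoplasmic GR-EGFP signal, averaged per well. Signal: high-content fluorescence imaging after fixation.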
L major viab: reduces viability of Leishmania major promastigotes. inhibition, % at 10 µM. AID 1063. hit rate 9% among 200,000. resazurin fluorescence viability; in the data active = inhibition above about 50%;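 note: promastigotes grown with compound for 44 hours at 28 °C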
MT stabilizer: microtubule stabilizers in HeLa cells; hit rate 0.83% among 200,000; % tubulin-high responders, % at 10 µM; HeLa tubulin immunostaining HCS, 24 h; share of cells brighter than vehicle mean+2SD; AID 2205;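 active = plate Z-score above 3 for both tubulin-high and condensed-nucleus cell shares, with cell loss under 80%, at 10 µM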;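 note: anti alpha tubulin signal scored within the nucleus-defined area of each cell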
b-catenin transl: beta-catenin nuclear translocation modulation. HeLa beta-catenin nuclear translocation, immunofluorescence imaging. nuclear translocation activity, % at 5 µM. hit rate 0.3% among 190,000. AID 1665;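 active = nuclear translocation activity above 50% at 5 µM, with a well cell count of 50 or more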;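 note: per-cell ratio of nuclear to cytoplasmic median beta-catenin stain intensity; plate controls were DMSO negative control for no effect and GSK-3 inhibitor IX positive control for full effect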
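Test system: HeLa cells, endogenous beta-catenin; Compound: single 5 µM dose plus 0.02–20 µM confirmation series; Times: compound exposure 24 h at 37°C; Signal: fluorescence imaging of beta-catenin antibody stain plus DAPI; Read-out: % activation, nuclear-to-cytoplasmic median beta-catenin signal ratio per cell.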
CHOP inh: CHOP inhibition in unfolded protein response | CHO-K1 CHOP-promoter luciferase, tunicamycin-induced, 15-18 h | inhibition, % at 10 µM | hit rate 3.8% among 220,000 | AID 2732;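 active = compounds that reduced the stress-induced luciferase reporter signal by more than about 70% of percent inhibition, limit read from the data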;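 note: 0% = tunicamycin plus vehicle and 100% = wells without tunicamycin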
Autophagy mod: alters autophagy in cells | calls only at 10 µM (by protocol) | MEF GFP-LC3 puncta imaging; test concentration mostly 10 µM | AID 463193 | hit rate 0.98% among 190,000;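 active = percentage of spot-positive cells more than 3 SD above its plate mean, without a fluorescence outlier flag or 80% toxicity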;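 note: spot-positive cell cutoff set from DMSO-treated cells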
Active calls of the source: *.

Screening Cc1ccc(S(=O)(=O)/N=C(\N)Nc2nc(C)c3ccccc3n2)cc1 returned Dynein transport -0.439, L major viab 2.1, MT stabilizer 6.6, b-catenin transl -0.4, CHOP inh 31.8 and Autophagy mod inactive.
`CCOC(=O)N1CCC(=NNc2ncc(C(F)(F)F)cc2Cl)CC1` gave Dynein transport -0.962, L major viab -12.6, MT stabilizer 2.9, b-catenin transl -0.2, CHOP inh -5.1 and Autophagy mod inactive.
Screening O=C(CSc1nccc(=O)[nH]1)NCc1ccc(Cl)cc1 returned Dynein transport -0.546, L major viab -2.5, MT stabilizer 3.0, b-catenin transl -0.7, CHOP inh 20.5 and Autophagy mod inactive.
Screening COc1ccc(CNC(=O)c2cc(-c3ccncc3)nc3c(C)cc(C)cc23)cc1OC returned Dynein transport 0.833, L major viab 20.1, MT stabilizer 2.1, b-catenin transl 0.7, CHOP inh 88.5* and Autophagy mod inactive.
`Cc1ccc(C(=O)NCCNc2nc3cc(C)c(C)cc3cc2C)cc1` gave Dynein transport -0.686, L major viab 17.7, MT stabilizer 0.9, b-catenin transl 0.1, CHOP inh 11.6 and Autophagy mod inactive.
Screening CCC(=O)Nc1nnc(Sc2ccc(N(C)C)cc2)s1 returned Dynein transport -0.664, L major viab -5.8, MT stabilizer 2.3, b-catenin transl 0.8, CHOP inh 4.2 and Autophagy mod inactive.
CCOc1ccc(NC(=O)CCCOc2cc(=O)n(C)c3ccccc23)cc1 was read as Dynein transport 0.699, L major viab -3.1, MT stabilizer 2.9, b-catenin transl -4.3, CHOP inh 74.2* and Autophagy mod inactive.
`COc1cc(CN2CCN(Cc3ccc([N+](=O)[O-])cc3)CC2)c([N+](=O)[O-])cc1OC` gave Dynein transport -0.746, L major viab 67.7*, MT stabilizer 2.0, b-catenin transl -2.8, CHOP inh -42.8 and Autophagy mod inactive.
Screening COP(=O)(OC)C(Nc1ccc(C)cc1)c1ccc([N+](=O)[O-])cc1 (centres undefined) returned Dynein transport 1.01, L major viab 4.2, MT stabilizer 2.1, b-catenin transl -4.7, CHOP inh -42.8 and Autophagy mod inactive.
`CN1CCN(c2nc(-c3cccs3)cs2)CC1` gave Dynein transport -0.783, L major viab 11.0, MT stabilizer 3.2, b-catenin transl 0.0, CHOP inh 0.3 and Autophagy mod inactive.
CCN1/C(=C/c2ccc3cc(C)ccc3[n+]2CC)Sc2cc(C)ccc21 was read as Dynein transport -2.64, L major viab 100.5*, MT stabilizer 3.6, b-catenin transl 3.1, CHOP inh 81.7* and Autophagy mod inconclusive.
`COc1ccccc1C(=O)N(CCC1CCCN1C)c1nc2ccccc2s1` (centres undefined) gave Dynein transport 0.835, L major viab 99.7*, MT stabilizer 2.8, b-catenin transl 0.4, CHOP inh -15.3 and Autophagy mod inactive.
For O=C1CCC2(CC1)NC(=O)N(c1ccccc1)N2 the results were Dynein transport 1.99, L major viab 10.1, MT stabilizer 2.4, b-catenin transl 0.8, CHOP inh -12.3 and Autophagy mod inactive.
`O=C(CCl)NC1CCCc2ccccc21` (centres undefined) gave Dynein transport -0.18, L major viab 6.6, MT stabilizer 4.1, b-catenin transl 2.2, CHOP inh -16.1 and Autophagy mod inactive.
`Clc1ccc(-n2ncc3c(NCCN4CCOCC4)ncnc32)cc1` gave Dynein transport 0.376, L major viab 86.3*, MT stabilizer 3.0, CHOP inh -37.0 and Autophagy mod inactive.
Screening Cc1cc(Br)ccc1S(=O)(=O)n1ccnc1C returned Dynein transport -0.718, L major viab 84.1*, MT stabilizer 2.1, b-catenin transl 0.3, CHOP inh 18.4 and Autophagy mod inactive.
`COc1ccc(S(=O)(=O)N2c3cc(Cl)ccc3Oc3nc4ccccc4nc32)cc1` gave Dynein transport 0.388, L major viab 9.7, MT stabilizer 12.6, b-catenin transl -0.9 and Autophagy mod active.
Screening CCOC(=O)c1ccc(NC(=O)CCOc2ccccc2)cc1 returned Dynein transport 0.452, L major viab 84.5*, MT stabilizer 0.8, CHOP inh 13.7 and Autophagy mod inactive.
Screening COc1ccc(CCC(C)NC2C3CC4CC(C3)CC2C4)cc1 (centres undefined) returned Dynein transport -0.248, L major viab 14.3, MT stabilizer 3.6, b-catenin transl -4.4, CHOP inh 5.5 and Autophagy mod inactive.
For COCCOC(=O)c1[nH]c2c(c1C)C(=O)CC(c1ccc(N(C)C)cc1)C2 (centres undefined) the results were Dynein transport -0.514, L major viab 15.6, MT stabilizer 2.0, b-catenin transl -0.9, CHOP inh 44.0 and Autophagy mod inactive.
For CCCc1cc(=O)oc2cc(OCC(=O)OC)cc(OCC(=O)OC)c12 the results were Dynein transport -0.489, L major viab -2.6, MT stabilizer 3.1, b-catenin transl -2.0, CHOP inh -10.8 and Autophagy mod inactive.
Cc1ccc(NC(=O)NCCCN2CCOCC2)cc1 was read as Dynein transport -0.187, L major viab -3.7, MT stabilizer 2.1, CHOP inh 31.2 and Autophagy mod inactive.
Screening Nc1cc(C(F)(F)F)ccc1-n1cccc1 returned Dynein transport -0.0476, L major viab -0.8, MT stabilizer 1.1, b-catenin transl -0.3, CHOP inh 16.1 and Autophagy mod inactive.
COc1cccc(CC2(CO)CCN(CC3=CC[C@H]4C[C@@H]3C4(C)C)CC2)c1 was read as Dynein transport -0.45, L major viab 88.4*, MT stabilizer 1.4, b-catenin transl -0.8, CHOP inh 41.3 and Autophagy mod inactive.
`CCOc1ccc(NC(=O)Cc2ccccc2)cc1` gave Dynein transport 0.951, L major viab -1.5, MT stabilizer 2.2, b-catenin transl 1.6, CHOP inh -19.1 and Autophagy mod inactive.
Screening CC(NC(=O)Cc1ccccc1)c1cc2c(cc1Br)OCCCO2 (centres undefined) returned Dynein transport 0.594, L major viab 9.9, MT stabilizer 2.5, b-catenin transl -0.5, CHOP inh -11.9 and Autophagy mod inactive.
COc1ccc(-c2cc(C(=O)N/N=C/c3sccc3C)c3ccccc3n2)c(OC)c1 was read as Dynein transport 0.992, L major viab 78.6*, MT stabilizer 2.3, CHOP inh 38.6 and Autophagy mod inactive.
`COc1ccc(Nc2nc(-c3sc(NC(C)=O)nc3C)cs2)cc1` gave Dynein transport -0.0395, L major viab -1.9, MT stabilizer 22.6*, CHOP inh -0.1 and Autophagy mod inactive.
O=C(NCc1cn(-c2ccccc2)nc1-c1ccccc1)c1cccc([N+](=O)[O-])c1 was read as Dynein transport 1.07, L major viab 25.4, MT stabilizer 6.2, b-catenin transl -0.1, CHOP inh 25.8 and Autophagy mod inactive.
For Cc1ccc(-c2nc(CN(C)C3CCOC3)c(C)o2)s1 (centres undefined) the results were Dynein transport -0.631, L major viab -4.4, MT stabilizer 3.5, b-catenin transl 0.8, CHOP inh 1.1 and Autophagy mod inactive.
